Results taken from ChEMBL document CHEMBL3822431, “Hydroxychalcone inhibitors of Streptococcus mutans glucosyl transferases and biofilms as potential anticaries agents” (Bioorg Med Chem Lett, 2016).

Molecular target: T1, Glucosyltransferase-SI (Streptococcus mutans serotype c (strain ATCC 700610 / UA159)) (UniProt P13470)
T1 sequence (whole entry): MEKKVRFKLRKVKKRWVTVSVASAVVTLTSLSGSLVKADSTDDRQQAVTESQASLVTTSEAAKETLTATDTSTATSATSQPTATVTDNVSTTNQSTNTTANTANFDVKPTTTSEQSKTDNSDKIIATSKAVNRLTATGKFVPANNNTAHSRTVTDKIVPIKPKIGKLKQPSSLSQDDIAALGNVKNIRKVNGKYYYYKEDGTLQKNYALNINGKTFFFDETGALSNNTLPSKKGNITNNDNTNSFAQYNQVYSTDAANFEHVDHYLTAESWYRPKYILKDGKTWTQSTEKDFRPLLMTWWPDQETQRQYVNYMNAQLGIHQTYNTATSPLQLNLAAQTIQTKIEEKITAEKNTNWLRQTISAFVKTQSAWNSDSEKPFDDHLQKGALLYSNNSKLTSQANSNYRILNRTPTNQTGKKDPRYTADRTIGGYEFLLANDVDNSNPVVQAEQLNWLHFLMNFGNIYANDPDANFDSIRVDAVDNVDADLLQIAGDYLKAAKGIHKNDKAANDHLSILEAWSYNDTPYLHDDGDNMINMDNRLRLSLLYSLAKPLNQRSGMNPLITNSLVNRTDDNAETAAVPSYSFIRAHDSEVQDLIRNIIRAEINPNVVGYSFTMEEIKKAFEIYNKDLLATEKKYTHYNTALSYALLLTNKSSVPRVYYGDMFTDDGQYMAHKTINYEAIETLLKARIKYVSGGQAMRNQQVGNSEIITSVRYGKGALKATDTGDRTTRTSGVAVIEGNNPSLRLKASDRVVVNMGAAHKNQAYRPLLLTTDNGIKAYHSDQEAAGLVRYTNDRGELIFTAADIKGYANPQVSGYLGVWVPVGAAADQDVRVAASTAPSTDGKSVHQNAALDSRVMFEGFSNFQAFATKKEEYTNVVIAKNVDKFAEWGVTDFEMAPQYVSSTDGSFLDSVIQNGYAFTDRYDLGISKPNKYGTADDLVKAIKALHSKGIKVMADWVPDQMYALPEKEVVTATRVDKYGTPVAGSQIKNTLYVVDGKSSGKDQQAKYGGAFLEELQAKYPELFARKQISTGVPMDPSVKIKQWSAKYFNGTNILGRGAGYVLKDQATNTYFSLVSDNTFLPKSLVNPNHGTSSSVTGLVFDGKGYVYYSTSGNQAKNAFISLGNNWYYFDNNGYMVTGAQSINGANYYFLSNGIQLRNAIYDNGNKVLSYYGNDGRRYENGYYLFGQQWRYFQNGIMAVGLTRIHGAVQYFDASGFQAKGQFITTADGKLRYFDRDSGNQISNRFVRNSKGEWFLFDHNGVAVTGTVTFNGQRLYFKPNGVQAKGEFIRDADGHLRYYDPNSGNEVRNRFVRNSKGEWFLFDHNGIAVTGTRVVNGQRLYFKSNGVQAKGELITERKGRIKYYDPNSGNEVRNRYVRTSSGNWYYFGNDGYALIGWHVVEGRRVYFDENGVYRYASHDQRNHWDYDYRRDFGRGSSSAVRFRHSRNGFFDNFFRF
Experiment: Inhibition of Wild-type Streptococcus mutans UA159 glucosyltransferase C by zymography
In short: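 S. mutans UA159 wild type co-incubated with compound at different concentrations; Gtfs concentrated from supernatants, separated by SDS-PAGE and assayed by zymography, glucan band intensity reflecting enzyme activity.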

inhibition: Dose-dependent effect
SMILES: O=C(/C=C\c1ccc(O)cc1O)c1cccc(O)c1
